The term Ki denotes a dissociation constant, usually derived from enzyme kinetics or from competition with a known ligand.

The source of these data is ChEMBL document CHEMBL1141892, “Syntheses and properties of the major hydroxy metabolites in humans of blonanserin AD-5423, a novel antipsychotic agent” (Bioorg Med Chem Lett, 2005).

In assay [1] the target is 5-hydroxytryptamine receptor 2A (Homo sapiens, UniProt P28223). Nature of the assay: In vitro binding affinity against recombinant human 5-hydroxytryptamine 2A receptor […]. The method in brief: (§1)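 Affinities are Ki values (nM) at human D2L and human 5-HT2A receptors, reported as mean ± SEM of three independent experiments.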
Sequence of 5-hydroxytryptamine receptor 2A (P28223 whole entry): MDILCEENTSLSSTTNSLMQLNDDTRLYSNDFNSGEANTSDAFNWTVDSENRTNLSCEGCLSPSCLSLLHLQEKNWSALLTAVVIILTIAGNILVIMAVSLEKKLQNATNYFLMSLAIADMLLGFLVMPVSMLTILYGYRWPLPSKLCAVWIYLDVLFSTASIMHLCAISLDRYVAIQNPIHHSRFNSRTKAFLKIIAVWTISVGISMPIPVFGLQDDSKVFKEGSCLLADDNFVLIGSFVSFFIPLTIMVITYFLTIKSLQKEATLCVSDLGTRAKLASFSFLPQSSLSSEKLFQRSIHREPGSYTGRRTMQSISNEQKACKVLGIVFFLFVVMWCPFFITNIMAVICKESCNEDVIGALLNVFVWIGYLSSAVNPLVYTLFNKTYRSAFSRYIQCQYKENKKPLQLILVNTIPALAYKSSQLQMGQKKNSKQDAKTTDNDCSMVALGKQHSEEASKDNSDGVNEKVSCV
In general terms: Microsomes from liver hold many membrane-bound enzymes, among them those of drug oxidation.

In the next assay the target is D(2) dopamine receptor (Homo sapiens, UniProt P14416). Nature of the assay: In vitro binding affinity against recombinant human dopamine receptor D2L […]. The method in brief: as §1
Sequence of D(2) dopamine receptor (P14416 whole entry): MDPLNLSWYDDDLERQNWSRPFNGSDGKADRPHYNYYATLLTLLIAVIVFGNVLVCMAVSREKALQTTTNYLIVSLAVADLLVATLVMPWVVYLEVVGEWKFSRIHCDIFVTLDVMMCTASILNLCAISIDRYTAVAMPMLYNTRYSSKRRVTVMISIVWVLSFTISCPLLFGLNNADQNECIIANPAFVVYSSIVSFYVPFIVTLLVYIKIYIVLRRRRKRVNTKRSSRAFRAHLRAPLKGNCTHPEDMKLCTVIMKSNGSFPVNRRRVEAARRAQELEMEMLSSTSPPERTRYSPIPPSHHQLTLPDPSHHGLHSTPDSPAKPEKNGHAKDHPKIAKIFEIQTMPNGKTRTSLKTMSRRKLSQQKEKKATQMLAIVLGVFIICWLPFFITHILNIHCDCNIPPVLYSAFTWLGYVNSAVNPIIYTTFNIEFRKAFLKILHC

As to `CCN1CCN(c2cc(-c3ccc(F)cc3)c3c(n2)CCC[C@H](O)CC3)CC1`, the Ki was determined as 18.5 nM in assay [1] and 21.2 nM on D(2) dopamine receptor.
The corresponding values for `CCN1CCN(c2cc(-c3ccc(F)cc3)c3c(n2)CCC[C@@H](O)CC3)CC1` are 14.7 nM and 6.2 nM.
With `CCN1CCN(c2cc(-c3ccc(F)cc3)c3c(n2)CCCCCC3)CC1` [BLONANSERIN], the Ki in assay [1] was 0.81 nM; at D(2) dopamine receptor it was 0.14 nM.
In the case of `CCN1CCN(c2cc(-c3ccc(F)cc3)c3c(n2)CC[C@@H](O)CCC3)CC1`, the Ki stood at 17.9 nM in assay [1] and 11.9 nM on D(2) dopamine receptor.
Regarding `CCN1CCN(c2cc(-c3ccc(F)cc3)c3c(n2)CC[C@H](O)CCC3)CC1`, the values for the Ki (in assay [1]; at D(2) dopamine receptor) were 9.67 nM and 3.6 nM, respectively.
